Laboratory results as given in article PMC12272566 (RSC Advances, 2025).

Experiments:
Assay type in all cases: biochemical
[1] = molecular target: T1, aldose reductase (Rattus norvegicus, UniProt P07943); test: aldose reductase inhibition assay
[2] = molecular target: α-glucosidase (Saccharomyces cerevisiae, UniProt P53341); test: inhibitory kinetic assay on α-glucosidase
[3] = molecular target: T1, aldose reductase; test: inhibitory kinetic assay on aldose reductase
Procedure, shortened: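 Aldose reductase from rat lens tissue. Reactions held NADPH (0.3 mM), phosphate buffer (100 mM, pH 6.2) and lithium sulfate (0.6 mM), with DL-glyceraldehyde substrate at several concentrations, with or without test compound, at 37 °C for 10 min. NADPH decrease was read at 340 nm. Rates were fitted by nonlinear Michaelis–Menten regression with Lineweaver–Burk, Dixon and slope secondary plots to derive Km, Vmax and Ki.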

Sequence of α-glucosidase (P53341 whole entry): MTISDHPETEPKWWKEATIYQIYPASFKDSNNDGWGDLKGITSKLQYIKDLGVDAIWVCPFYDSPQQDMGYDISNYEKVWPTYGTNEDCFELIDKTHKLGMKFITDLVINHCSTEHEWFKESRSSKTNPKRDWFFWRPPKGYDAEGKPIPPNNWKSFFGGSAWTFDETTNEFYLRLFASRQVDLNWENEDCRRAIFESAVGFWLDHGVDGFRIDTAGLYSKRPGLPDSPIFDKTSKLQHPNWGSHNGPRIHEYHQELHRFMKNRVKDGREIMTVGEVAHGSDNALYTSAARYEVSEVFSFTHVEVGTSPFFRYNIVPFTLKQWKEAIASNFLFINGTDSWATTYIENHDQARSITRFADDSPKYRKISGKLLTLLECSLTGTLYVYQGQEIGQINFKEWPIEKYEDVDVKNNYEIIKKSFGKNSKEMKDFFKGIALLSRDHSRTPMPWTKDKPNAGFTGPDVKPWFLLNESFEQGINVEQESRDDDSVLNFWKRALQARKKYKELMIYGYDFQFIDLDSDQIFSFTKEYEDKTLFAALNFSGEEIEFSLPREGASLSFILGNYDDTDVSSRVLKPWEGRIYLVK

effect on aldose reductase inhibition (in words) ([1]; 0–10 mM tested, data not shown)	SMILES	IC50 [1]	Ki [2]	inhibition type against α-glucosidase ([2]; Vmax decreased, Km fixed)	Ki [3]	inhibition type against aldose reductase ([3]; Vmax decreased, Km fixed)
weak effect	COc1cc(/C=C/c2ccc(O)cc2)cc(OC)c1 [pterostilbene]	–	–	–	–	–
–	COc1cc(O)cc(/C=C/c2ccc(O)cc2)c1 [pinostilbene, 3-methoxy-4′,5-dihydroxy-trans-stilbene]	55.4 ± 4.31 µM	14.3 ± 1.49 µM	noncompetitive-type inhibition	60 ± 4.64 µM	noncompetitive-type inhibition
